Test results reported in ChEMBL document CHEMBL1765057, “Pyrazolo[4,3-d]pyrimidine bioisostere of roscovitine: evaluation of a novel selective inhibitor of cyclin-dependent kinases with antiproliferative activity” (J Med Chem, 2011).
Activity calls are given as the source filed them. The rule behind the calls is not given here.

How the values were obtained:
[1] = molecular target: T1, Retinoblastoma-associated protein (Homo sapiens) (UniProt P06400); experiment: Inhibition of retinoblastoma protein in human MCF7 cells assessed as reduction of cyclin E level at 2.5 to 40 uM after 24 hrs by immunoblotting; format: cell-based
T1 sequence (whole entry): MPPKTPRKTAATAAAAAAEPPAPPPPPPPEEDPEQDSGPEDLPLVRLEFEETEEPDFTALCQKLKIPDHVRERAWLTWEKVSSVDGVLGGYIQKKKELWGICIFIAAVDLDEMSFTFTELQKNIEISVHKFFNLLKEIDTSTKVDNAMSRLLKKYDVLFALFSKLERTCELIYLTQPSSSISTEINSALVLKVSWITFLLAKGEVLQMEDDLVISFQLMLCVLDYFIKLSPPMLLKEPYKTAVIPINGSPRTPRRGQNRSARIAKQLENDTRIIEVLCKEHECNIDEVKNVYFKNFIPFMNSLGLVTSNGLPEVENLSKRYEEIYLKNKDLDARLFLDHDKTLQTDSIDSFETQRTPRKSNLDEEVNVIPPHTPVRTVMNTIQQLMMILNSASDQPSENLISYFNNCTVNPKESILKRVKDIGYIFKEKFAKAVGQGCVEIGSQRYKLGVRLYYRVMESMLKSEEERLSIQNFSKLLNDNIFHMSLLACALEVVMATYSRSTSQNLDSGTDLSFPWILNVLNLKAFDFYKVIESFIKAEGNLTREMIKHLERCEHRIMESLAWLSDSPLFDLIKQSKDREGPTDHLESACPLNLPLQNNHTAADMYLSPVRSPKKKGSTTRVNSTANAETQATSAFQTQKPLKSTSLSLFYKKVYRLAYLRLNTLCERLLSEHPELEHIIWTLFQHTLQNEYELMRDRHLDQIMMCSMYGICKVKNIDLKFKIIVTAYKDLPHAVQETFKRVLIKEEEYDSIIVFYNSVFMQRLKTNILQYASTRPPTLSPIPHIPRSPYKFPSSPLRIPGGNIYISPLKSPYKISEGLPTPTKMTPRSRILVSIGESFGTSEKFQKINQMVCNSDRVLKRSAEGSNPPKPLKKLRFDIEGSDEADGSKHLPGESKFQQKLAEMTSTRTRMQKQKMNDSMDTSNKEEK
How it was run: (§1)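 Asynchronous, exponentially growing MCF-7 cells were exposed 24 h to a range of concentrations. Total lysates were made in Laemmli buffer, run on SDS-PAGE and blotted to nitrocellulose. Membranes were probed overnight at 4 °C with specific or phosphospecific antibodies (pRb S249/T252, S780, S795, S807/811), with tubulin as loading control and ECL detection.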

MCF7 [2] = experiment: Cell cycle arrest in human MCF7 cells assessed as reduction of actively replicating DNA level at 80 uM after 24 hrs using propidium iodide and BrdU staining by flow cytometry; format: functional, cell-based
How it was run: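 Subconfluent MCF-7 cells were treated for 24 h at a range of concentrations. They were pulse-labelled with 10 μM BrdU for 30 min at 37 °C, then trypsinized and fixed in ice-cold 70% ethanol. DNA was denatured in 2 M HCl and neutralized with borate. Cells were stained with fluorescein anti-BrdU and with propidium iodide plus RNase A, then analysed by flow cytometry at 488 nm.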

RPMI-8226 = experiment: Cell cycle arrest in human RPMI8226 cells assessed as reduction of actively replicating DNA level at 80 uM after 24 hrs using propidium iodide and BrdU staining by flow cytometry; format: functional, cell-based
How it was run: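 Asynchronously growing RPMI-8226 multiple myeloma cells were exposed for 24 h. Cells were double-stained with propidium iodide and BrdU and analysed by flow cytometry for G1, S, G2/M and BrdU-positive fractions. The subG1 population was taken as indicative of apoptosis.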

[3] = molecular target: Glycogen synthase kinase-3 alpha (Homo sapiens) (UniProt P49840); experiment: Inhibition of human recombinant GSK3A at 10 uM
Glycogen synthase kinase-3 alpha (Homo sapiens), sequence (P49840 2-483 limits assumed): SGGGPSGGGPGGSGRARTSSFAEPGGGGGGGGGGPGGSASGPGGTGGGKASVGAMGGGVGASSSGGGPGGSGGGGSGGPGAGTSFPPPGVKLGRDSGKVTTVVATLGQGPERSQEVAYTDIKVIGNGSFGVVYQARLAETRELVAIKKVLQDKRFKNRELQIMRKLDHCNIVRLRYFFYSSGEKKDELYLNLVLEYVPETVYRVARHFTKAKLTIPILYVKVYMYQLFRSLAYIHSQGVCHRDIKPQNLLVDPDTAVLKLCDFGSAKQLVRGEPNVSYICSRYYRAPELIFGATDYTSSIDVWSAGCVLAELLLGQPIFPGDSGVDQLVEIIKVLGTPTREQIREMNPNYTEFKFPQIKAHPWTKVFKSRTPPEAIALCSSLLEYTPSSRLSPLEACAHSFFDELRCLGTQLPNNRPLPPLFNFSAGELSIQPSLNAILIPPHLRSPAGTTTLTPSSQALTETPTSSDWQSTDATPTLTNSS

G-361 = experiment: Cytotoxicity against human G361 cells after 72 hrs by fluoroskan ascent microplate reader analysis; format: functional, cell-based; conditions: G-361, 72 h
How it was run: (§2)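 Cells were grown in DMEM with 10% FCS and 4 mM glutamine at 37 °C under CO2, then plated at densities suited to each line. Compounds were added as 3-fold dilutions in triplicate for 72 h.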

MCF7 [4] = experiment: Induction of apoptosis in human MCF7 cells at 10 uM after 24 hrs; format: functional, cell-based
[5] = molecular target: Cellular tumor antigen p53 (Homo sapiens) (UniProt P04637); experiment: Induction of p53-dependent transcriptional activity in human ARN8 cells assessed as beta-galactosidase activity at 10 to 20 uM after 24 hrs by immunofluorescence assay; format: cell-based
Cellular tumor antigen p53 (Homo sapiens), sequence (P04637 whole entry, looked up): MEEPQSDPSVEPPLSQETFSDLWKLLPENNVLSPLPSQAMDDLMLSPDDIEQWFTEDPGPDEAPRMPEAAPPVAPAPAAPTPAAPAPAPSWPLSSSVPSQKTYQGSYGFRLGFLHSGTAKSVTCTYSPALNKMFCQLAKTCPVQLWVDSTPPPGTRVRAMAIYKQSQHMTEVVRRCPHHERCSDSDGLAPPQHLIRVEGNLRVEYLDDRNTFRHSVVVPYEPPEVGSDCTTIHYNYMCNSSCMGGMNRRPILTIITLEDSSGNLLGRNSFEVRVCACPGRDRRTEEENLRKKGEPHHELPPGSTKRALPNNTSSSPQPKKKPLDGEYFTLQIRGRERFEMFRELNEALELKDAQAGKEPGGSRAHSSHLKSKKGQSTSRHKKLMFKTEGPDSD
How it was run: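 ARN8 melanoma cells stably carrying the p53-responsive pRGCΔfoslacZ reporter were exposed to inhibitors for 24 h, permeabilized with 0.3% Triton X-100 for 15 min, and given MUG substrate (final 80 μM). Fluorescence was read at 355/460 nm after 1 h. Data are mean ± SD of three independent experiments.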

[6] = molecular target: T1, Retinoblastoma-associated protein (Homo sapiens); experiment: Inhibition of retinoblastoma protein in human MCF7 cells assessed as reduction of cyclin D1 level at 2.5 to 40 uM after 24 hrs by immunoblotting; format: cell-based; how it was run: as §1
HOS = experiment: Cytotoxicity against human HOS cells after 72 hrs by fluoroskan ascent microplate reader analysis; format: functional, cell-based; how it was run: as §2
[7] = molecular target: T1, Retinoblastoma-associated protein (Homo sapiens); experiment: Inhibition of retinoblastoma protein in human MCF7 cells assessed as reduction of cyclin A level at 2.5 to 40 uM after 24 hrs by immunoblotting; format: cell-based; how it was run: as §1

Compound: CC[C@H](CO)Nc1nc(NCc2ccccc2)c2[nH]nc(C(C)C)c2n1
- inhibition [1]: inactive
- Activity (MCF7 [2]): Active
- Activity (RPMI-8226): Active
- inhibition [3]: 32%
- IC50 (G-361): 4.8 µM
- Activity (MCF7 [4]): Active
- Activity [5]: Active
- inhibition [6]: Active
- IC50 (HOS): 7.5 µM
- inhibition [7]: inactive
